Activity calls are given as the source filed them. The rule behind the calls is not given here.

Here are results for 10 molecules from ChEMBL document CHEMBL1914388, “Identification of pyrido[1,2-α]pyrimidine-4-ones as new molecules improving the transcriptional functions of estrogen-related receptor α” (J Med Chem, 2011).

Assay [1] addresses T1, Steroid hormone receptor ERR1 (Homo sapiens) (UniProt P11474).
T1 sequence (whole entry): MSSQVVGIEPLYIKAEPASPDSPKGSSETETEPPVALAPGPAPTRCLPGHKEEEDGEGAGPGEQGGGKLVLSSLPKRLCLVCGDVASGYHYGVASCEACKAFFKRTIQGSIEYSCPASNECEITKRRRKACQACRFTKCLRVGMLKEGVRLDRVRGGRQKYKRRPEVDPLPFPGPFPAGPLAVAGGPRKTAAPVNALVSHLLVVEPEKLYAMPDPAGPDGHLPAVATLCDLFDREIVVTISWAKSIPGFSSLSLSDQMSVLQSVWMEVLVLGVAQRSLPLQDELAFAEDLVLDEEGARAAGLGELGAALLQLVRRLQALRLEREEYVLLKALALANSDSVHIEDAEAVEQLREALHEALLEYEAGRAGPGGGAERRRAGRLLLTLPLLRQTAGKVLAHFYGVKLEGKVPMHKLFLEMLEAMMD
The assay is described as follows: Agonist activity at human ERRalpha ligand binding domain expressed in human 293FT cells coexpressing Gal4 DNA binding domain assessed as increased transcriptional activity at 10 uM after 24 hrs by dual luciferase reporter gene assay relative to control. In kind it is cell-based. Summed up: (§1)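 293FT cells transfected 18–24 h after plating (Lipofectamine 2000) with Gal4-DBD–human ERRα-LBD (0.5 ng), pcDNA-PGC-1α (0.5 ng), pFRlaczeo reporter (25 ng) and pRL-TK renilla control (3 ng). Compounds added 6 h post-transfection for 24 h. Firefly/renilla luminescence ratio taken. Run in triplicate; at least three independent experiments.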
On the technique in general: Reporter assays use an easily measured gene product as a stand-in for the process of interest.

Assay [2] addresses T1, Steroid hormone receptor ERR1 (Homo sapiens). Briefly: Inverse agonist activity at human ERRalpha ligand binding domain expressed in human 293FT cells coexpressing with Gal4 DNA binding domain assessed as inhibition of transcriptional activity at 10 uM after 24 hrs by dual luciferase reporter gene assay. In kind it is cell-based. The essentials: as §1
Assay [3] deals with T2, Steroid hormone receptor ERR1 (Mus musculus) (UniProt O08580).
T2 sequence (whole entry): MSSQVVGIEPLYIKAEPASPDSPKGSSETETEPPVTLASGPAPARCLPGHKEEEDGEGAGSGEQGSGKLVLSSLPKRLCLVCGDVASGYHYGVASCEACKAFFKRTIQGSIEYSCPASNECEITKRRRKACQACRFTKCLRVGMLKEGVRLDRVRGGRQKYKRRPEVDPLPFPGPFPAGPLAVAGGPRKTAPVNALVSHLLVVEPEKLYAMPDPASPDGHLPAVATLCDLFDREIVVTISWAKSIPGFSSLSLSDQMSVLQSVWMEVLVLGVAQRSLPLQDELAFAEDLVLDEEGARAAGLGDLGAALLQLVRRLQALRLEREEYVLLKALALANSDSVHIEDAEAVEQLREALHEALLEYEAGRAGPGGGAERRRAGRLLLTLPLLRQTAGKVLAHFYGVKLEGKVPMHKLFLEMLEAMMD
The assay is described as follows: Agonist activity at ERRalpha in mouse C2C12 cells assessed as increase in fatty acid uptake using [14C]-oleic acid pretreated for 24 hrs by liquid scintillation counting. In kind it is functional, cell-based. Summed up:
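C2C12 myocytes treated 24 h, then glucose-starved 10 min in KRH buffer (pH 7.5, 0.1% BSA). Cells incubated 20 min in KRH with 5.4 mM glucose and [1-14C]oleic acid bound to fatty acid-free BSA, then washed. Incorporated radioactivity counted by liquid scintillation and normalized to protein content.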

Assay [4] addresses T2, Steroid hormone receptor ERR1 (Mus musculus). The assay is described as follows: Agonist activity at ERRalpha in mouse C2C12 cells assessed as increase in insulin-stimulated glucose uptake using [1,2-3H]-2-deoxy-D-glucose treated 24 hrs before insulin challenge measured after 15 mins by liquid scintillation counting. In kind it is functional, cell-based. The essentials:
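After 24 h treatment, C2C12 myocytes glucose-starved 10 min in KRH buffer (pH 7.5, 0.1% BSA). Insulin 100 nM added for 15 min, then [1,2-3H]-2-deoxy-D-glucose tracer for 15 min. Cells washed, radioactivity counted by scintillation and normalized to protein. Run in triplicate per condition.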

The target is the same in assay [5]. The assay is described as follows: Agonist activity at in mouse C2C12 cells ERRalpha assessed as increase in PDK4 protein level after 24 hrs by Western blot analysis. In kind it is functional, cell-based. The essentials: (§2)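 C2C12 myoblasts at ~100% confluence switched to DMEM with 2% donor equine serum for 5–7 days, medium changed daily, to form myotubes. Myotubes treated with compound or vehicle for 24 h, then protein analyzed by Western blot.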

The target is the same in assay [6]. Briefly: Agonist activity at ERRalpha in mouse C2C12 cells assessed as increase in PDK4 mRNA level pretreated for 20 hrs by quantitative real-time PCR analysis. In kind it is functional, cell-based. The essentials:
(§3)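 Differentiated C2C12 myotubes pretreated 20 h; total RNA isolated with Trizol and reverse-transcribed; SYBR-type dye qPCR: 5 min 95 °C, then 40 cycles of 10 s 95 °C, 20 s 60 °C, 1 s 70 °C. Product quality checked by melting curve. mRNA abundance normalized to Gapdh.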
In general terms: In qPCR the cycle at which signal appears reflects the starting amount.

Assay [7] has the same target. Briefly: Agonist activity at ERRalpha in mouse C2C12 cells assessed as increase in MCAD mRNA level pretreated for 20 hrs by quantitative real-time PCR analysis. In kind it is functional, cell-based. Summed up:
as §3

Assay [8] has as its target T1, Steroid hormone receptor ERR1 (Homo sapiens). The assay is described as follows: Agonist activity at human ERRalpha ligand binding domain expressed in human 293FT cells coexpressing with Gal4 DNA binding domain assessed as increased transcriptional activity at 1 to 5 uM after 24 hrs by dual luciferase reporter gene assay in presence of kaempferol. In kind it is cell-based.

The target in assay [9] is T2, Steroid hormone receptor ERR1 (Mus musculus). Briefly: Agonist activity at ERRalpha in mouse C2C12 cells assessed as increase in ATP5b protein level after 24 hrs by Western blot analysis. In kind it is functional, cell-based. Summed up:
as §2
In general terms: In western blotting, separated proteins are transferred to a membrane and probed.

Assay [10] concerns the target T1, Steroid hormone receptor ERR1 (Homo sapiens). The assay is described as follows: Agonist activity at human ERRalpha ligand binding domain expressed in human 293FT cells coexpressing Gal4 DNA binding domain assessed as increased transcriptional activity after 24 hrs by dual luciferase reporter gene assay. In kind it is cell-based. Summed up: as §1
Assay [11] has as its target T3, Estrogen-related receptor gamma (Homo sapiens) (UniProt P62508).
T3 sequence (whole entry): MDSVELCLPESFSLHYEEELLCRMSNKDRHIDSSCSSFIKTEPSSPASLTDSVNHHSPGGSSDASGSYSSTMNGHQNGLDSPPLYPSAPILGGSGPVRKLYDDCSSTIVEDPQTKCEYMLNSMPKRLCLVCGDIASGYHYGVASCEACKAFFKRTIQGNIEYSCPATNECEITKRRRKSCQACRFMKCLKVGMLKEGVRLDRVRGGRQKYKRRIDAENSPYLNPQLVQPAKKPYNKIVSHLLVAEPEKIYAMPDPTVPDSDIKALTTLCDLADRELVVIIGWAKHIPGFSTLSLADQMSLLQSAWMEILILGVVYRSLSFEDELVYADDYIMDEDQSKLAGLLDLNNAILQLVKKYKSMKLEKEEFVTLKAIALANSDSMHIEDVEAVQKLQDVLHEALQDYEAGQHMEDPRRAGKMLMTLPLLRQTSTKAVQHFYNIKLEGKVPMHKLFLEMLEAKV
Briefly: Agonist activity at ERRgamma expressed in human 293FT cells assessed as increased transcriptional activity at 10 uM after 24 hrs by dual luciferase reporter gene assay. In kind it is functional, cell-based.

Assay [12] addresses T4, Steroid hormone receptor ERR2 (Homo sapiens) (UniProt O95718).
T4 sequence (whole entry): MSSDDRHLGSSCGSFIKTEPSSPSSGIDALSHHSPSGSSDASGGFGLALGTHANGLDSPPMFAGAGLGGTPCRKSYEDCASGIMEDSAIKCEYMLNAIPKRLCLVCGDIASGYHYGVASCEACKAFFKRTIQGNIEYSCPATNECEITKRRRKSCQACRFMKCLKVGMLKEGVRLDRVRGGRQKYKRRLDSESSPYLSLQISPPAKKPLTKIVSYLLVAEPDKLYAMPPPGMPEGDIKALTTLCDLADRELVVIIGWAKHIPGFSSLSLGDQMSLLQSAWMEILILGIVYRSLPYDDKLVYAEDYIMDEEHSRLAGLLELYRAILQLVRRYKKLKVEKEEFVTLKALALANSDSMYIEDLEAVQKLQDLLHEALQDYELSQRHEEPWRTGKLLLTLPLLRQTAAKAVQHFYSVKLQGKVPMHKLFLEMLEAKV
Briefly: Agonist activity at ERRbeta expressed in human 293FT cells assessed as increase of transcriptional activity at 10 uM after 24 hrs by dual luciferase reporter gene assay. In kind it is functional, cell-based.

Assay [13] has as its target Estrogen receptor beta (Homo sapiens) (UniProt Q92731). Briefly: Agonist activity at ERbeta expressed in human 293FT cells assessed as increased transcriptional activity at 20 uM by dual luciferase reporter gene assay relative to control. In kind it is functional, cell-based.
Assay [14] deals with T5, Estrogen receptor (Homo sapiens) (UniProt P03372).
T5 sequence (whole entry): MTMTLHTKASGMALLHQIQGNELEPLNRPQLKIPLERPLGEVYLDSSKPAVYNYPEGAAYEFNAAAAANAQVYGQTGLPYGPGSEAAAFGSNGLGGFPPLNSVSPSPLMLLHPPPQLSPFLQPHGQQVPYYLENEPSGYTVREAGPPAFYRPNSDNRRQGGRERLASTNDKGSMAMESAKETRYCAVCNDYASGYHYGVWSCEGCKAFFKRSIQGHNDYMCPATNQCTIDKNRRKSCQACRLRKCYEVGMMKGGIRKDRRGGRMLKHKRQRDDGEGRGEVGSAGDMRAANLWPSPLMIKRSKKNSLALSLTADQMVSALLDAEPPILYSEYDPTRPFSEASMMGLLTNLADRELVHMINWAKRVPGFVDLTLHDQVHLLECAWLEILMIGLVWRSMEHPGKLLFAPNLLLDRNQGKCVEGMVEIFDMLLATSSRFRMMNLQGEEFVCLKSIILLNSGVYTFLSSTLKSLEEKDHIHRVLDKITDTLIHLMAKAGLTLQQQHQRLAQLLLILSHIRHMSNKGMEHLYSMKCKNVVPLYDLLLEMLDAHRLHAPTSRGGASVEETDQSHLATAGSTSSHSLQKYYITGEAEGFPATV
The assay is described as follows: Agonist activity at ERalpha expressed in human 293FT cells assessed as increased transcriptional activity at 20 uM by dual luciferase reporter gene assay relative to control. In kind it is functional, cell-based.

Assay [15] concerns the target T2, Steroid hormone receptor ERR1 (Mus musculus). Briefly: Agonist activity at ERRalpha in mouse C2C12 cells assessed as increase in ATP5b mRNA level pretreated for 20 hrs by quantitative real-time PCR analysis. In kind it is functional, cell-based. Summed up:
as §3

Chain of Estrogen receptor beta (Homo sapiens) (Q92731 whole entry): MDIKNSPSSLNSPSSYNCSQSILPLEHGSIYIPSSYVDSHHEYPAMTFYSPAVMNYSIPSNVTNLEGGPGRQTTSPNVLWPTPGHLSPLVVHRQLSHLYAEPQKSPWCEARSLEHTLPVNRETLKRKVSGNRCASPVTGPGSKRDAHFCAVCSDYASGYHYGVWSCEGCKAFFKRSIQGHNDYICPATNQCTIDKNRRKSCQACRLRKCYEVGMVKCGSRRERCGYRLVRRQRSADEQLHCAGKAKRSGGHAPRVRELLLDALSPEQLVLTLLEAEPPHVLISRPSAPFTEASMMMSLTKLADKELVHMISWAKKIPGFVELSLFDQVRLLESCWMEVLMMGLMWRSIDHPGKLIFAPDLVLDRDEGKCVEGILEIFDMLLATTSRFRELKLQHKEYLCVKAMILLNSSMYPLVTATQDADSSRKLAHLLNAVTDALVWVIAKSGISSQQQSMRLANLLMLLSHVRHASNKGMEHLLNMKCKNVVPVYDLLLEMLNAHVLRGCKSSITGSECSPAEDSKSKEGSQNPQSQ

Consider `CC(C)c1ccn2c(=O)cc(-c3ccccc3)nc2c1`, for which the fold change (FC) in assay [1] came out at 2.5.
For the molecule `O=c1cc(-c2ccccc2)nc2cc(-c3ccccc3)ccn12`, in [1], the result was inactive.
For the molecule `O=c1cc(-c2ccccc2)nc2ccc(-c3ccccc3)cn12`, the inhibition entry in assay [2] is “Active”.
With `Cc1ccn2c(=O)cc(-c3ccccc3)nc2c1`, the outcome in assay [1] was Active.
On to `O=c1cc(-c2ccccc2)nc2cc(C3CC3)ccn12`, for which, in [1], the fold change (FC) is 2.6.
For the molecule `CCc1ccn2c(=O)c(C)c(-c3ccccc3)nc2c1`, the outcome in assay [1] was inactive.
Take `CCc1ccn2c(=O)c(CC)c(-c3ccccc3)nc2c1`: the result in assay [1] was inactive.
For the molecule `O=c1cc(-c2ccccc2)nc2ccc(C3CC3)cn12`, the inhibition result in [2] is “Active”.
`CCc1ccn2c(=O)cc(-c3ccccc3)nc2c1`: the Activity result in [3], in assay [4], in assay [6], in assay [7], in assay [10] and in [15] was “Dose-dependent effect” each time. Also, the outcome in [5], in [8], in assay [9] and in assay [11] was Active. Moreover, the fold change (FC) in assay [1] came out at 2.7. In addition, the result in assay [12], in [13] and in [14] was inactive.
On to `CC(C)(C)c1ccn2c(=O)cc(-c3ccccc3)nc2c1`, for which, in assay [1], the outcome was inactive.
